Measurements published in ChEMBL document CHEMBL2176891, “Structural investigation of anti-Trypanosoma cruzi 2-iminothiazolidin-4-ones allows the identification of agents with efficacy in infected mice” (J Med Chem, 2012).
The source made the active and inactive calls. No cut-off for these calls is given here.

Assays:
[1] = target: Cruzipain (Trypanosoma cruzi) (UniProt P25779); experiment: Inhibition of Trypanosoma cruzi recombinant cruzain using Z-FR-AMC as substrate at 20 uM preincubated for 10 mins before substrate addition
[2] = Cytotoxicity against BALB/c mouse splenocytes assessed as highest nontoxic concentration by measuring [3H]-thymidine incorporation after 24 hrs by beta-radiation counting; assay type: cell-based, Splenocyte; details: mouse, splenocytes, read-out: Activity
How it was run: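 BALB/c splenocytes, 5 × 10⁶ cells/well in RPMI-1640 with 10% FBS. Compound in DMSO at 1.0, 10 and 100 μg/mL or more, triplicate; untreated and saponin controls. 24 h at 37 °C, 5% CO₂. 1.0 μCi ³H-thymidine added, incorporation read by β-counting as % of untreated. Highest nontoxic concentration estimated.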

Trypanosoma cruzi [3] = experiment: Antitrypanosomal activity against trypomastigotes of Trypanosoma cruzi Y infected in LLC-MK2 cells assessed as parasite motility after 24 hrs; assay type: functional, organism-based; details: LLC-MK2, 24 h
How it was run: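 Y strain bloodstream trypomastigotes taken from LLC-MK2 culture supernatant, 4 × 10⁵ cells/well. Five compound concentrations (DMSO), triplicate, 24 h at 37 °C, 5% CO₂. Viable parasites judged by motility in a Neubauer chamber. Inhibition calculated relative to untreated culture; IC50 by nonlinear regression.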

Trypanosoma cruzi [4] = experiment: Antitrypanosomal activity against epimastigotes of Trypanosoma cruzi Y in axenic culture assessed as parasite motility after 11 days; details: 264 h
Trypanosoma cruzi [5] = experiment: Antitrypanosomal activity against trypomastigotes of Trypanosoma cruzi Y infected in mouse peritoneal macrophages assessed as reduction of intracellular parasite level at 10 uM after 4 days; assay type: functional, organism-based
How it was run: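 Peritoneal exudate macrophages, 2 × 10⁵/well on coverslips, infected with Y strain trypomastigotes at 10 parasites per macrophage for 2 h, then washed. Compound in DMSO added for 6 h, medium replaced, culture continued 4 days. After methanol fixation and Giemsa staining, 100 cells per slide counted for % infected macrophages and amastigotes per cell. IC50 based on % infected cells versus untreated.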

[6] = target: Cruzipain (Trypanosoma cruzi) (UniProt P25779); experiment: Inhibition of Trypanosoma cruzi recombinant cruzain using Z-FR-AMC as substrate at 100 uM preincubated for 10 mins before substrate addition
How it was run: (§1)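 Recombinant cruzain preincubated 10 min at room temperature with compound (DMSO) in phosphate buffer containing EDTA, 100 mM NaCl and DTT. Z-FR-AMC then added; final 0.5 nM enzyme and 2 μM substrate. Fluorescence read at 1, 5 and 10 min; % inhibition versus no-inhibitor control. Single-point values are triplicate means; IC50 by nonlinear regression from multiple concentrations. Some runs used 0.01% Triton X-100.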

Cathepsin S = Cathepsin S (Homo sapiens, UniProt P25774); experiment: Inhibition of recombinant cathepsin S using ZFR-pNA as substrate preincubated for 45 mins
How it was run: (§2)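 Recombinant cathepsin L or S activated with 1 mM DTT in 0.1 M acetate pH 5.5. Preincubated 45 min at room temperature with compound in phosphate buffer with 0.1% BSA, 1 mM EDTA and 0.001% Tween. Z-FR-pNA added, reaction 5 min; final 30 nM enzyme and 5.0 μM substrate. Triplicate runs; IC50 from at least seven concentrations.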

Procathepsin L [7] = target: T1, Procathepsin L (Homo sapiens, UniProt P07711); experiment: Inhibition of recombinant cathepsin L using ZFR-pNA as substrate at 100 uM preincubated for 45 mins; how it was run: as §2
Target sequence in this assay (P07711 114-333 limits assumed): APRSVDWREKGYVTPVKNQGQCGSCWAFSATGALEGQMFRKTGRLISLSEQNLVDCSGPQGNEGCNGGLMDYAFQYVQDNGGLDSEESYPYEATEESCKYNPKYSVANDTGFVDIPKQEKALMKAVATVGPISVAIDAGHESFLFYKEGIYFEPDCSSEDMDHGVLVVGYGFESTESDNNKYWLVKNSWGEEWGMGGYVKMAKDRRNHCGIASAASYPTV

Procathepsin L [8] = target: T1, Procathepsin L; experiment: Inhibition of recombinant cathepsin L using ZFR-pNA as substrate preincubated for 45 mins; how it was run: as §2
Target sequence in this assay (P07711 whole entry): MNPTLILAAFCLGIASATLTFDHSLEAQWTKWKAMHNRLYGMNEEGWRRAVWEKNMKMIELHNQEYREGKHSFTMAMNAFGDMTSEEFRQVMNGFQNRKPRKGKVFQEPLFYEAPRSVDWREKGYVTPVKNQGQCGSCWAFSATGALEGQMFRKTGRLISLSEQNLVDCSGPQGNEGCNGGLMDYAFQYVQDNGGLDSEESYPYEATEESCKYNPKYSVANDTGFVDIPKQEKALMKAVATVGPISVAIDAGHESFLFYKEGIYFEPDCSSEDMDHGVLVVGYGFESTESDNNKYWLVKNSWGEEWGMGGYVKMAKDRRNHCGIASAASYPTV

Cruzipain = Cruzipain (Trypanosoma cruzi, UniProt P25779); experiment: Inhibition of Trypanosoma cruzi recombinant cruzain using Z-FR-AMC as substrate preincubated for 10 mins before substrate addition; how it was run: as §1
Trypanosoma cruzi [9] = experiment: Inhibition of trypomastigotes of Trypanosoma cruzi Y invasion to mouse peritoneal macrophages at 50 uM […]; assay type: functional, organism-based
[10] = Solubility of the compound in 0.1 M sodium acetate pH 5.5; assay type: physicochemical; details: buffer
[11] = target: Cruzipain (Trypanosoma cruzi) (UniProt P25779); experiment: Inhibition of Trypanosoma cruzi recombinant cruzain using Z-FR-AMC as substrate at 20 uM preincubated for 10 mins before substrate addition in presence of 0.01% of Triton X-100; how it was run: as §1

Sequence of Cruzipain (Trypanosoma cruzi) (P25779 123-467 limits assumed): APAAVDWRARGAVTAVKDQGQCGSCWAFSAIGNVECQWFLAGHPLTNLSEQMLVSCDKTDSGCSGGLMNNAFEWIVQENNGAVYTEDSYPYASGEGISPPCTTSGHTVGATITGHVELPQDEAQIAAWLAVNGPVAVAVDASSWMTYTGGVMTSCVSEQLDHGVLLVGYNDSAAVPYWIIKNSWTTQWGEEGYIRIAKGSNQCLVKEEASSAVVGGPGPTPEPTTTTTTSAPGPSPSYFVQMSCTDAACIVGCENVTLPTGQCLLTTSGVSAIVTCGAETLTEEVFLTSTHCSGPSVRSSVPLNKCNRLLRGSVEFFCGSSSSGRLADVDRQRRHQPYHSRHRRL
Sequence of Cruzipain (P25779 whole entry): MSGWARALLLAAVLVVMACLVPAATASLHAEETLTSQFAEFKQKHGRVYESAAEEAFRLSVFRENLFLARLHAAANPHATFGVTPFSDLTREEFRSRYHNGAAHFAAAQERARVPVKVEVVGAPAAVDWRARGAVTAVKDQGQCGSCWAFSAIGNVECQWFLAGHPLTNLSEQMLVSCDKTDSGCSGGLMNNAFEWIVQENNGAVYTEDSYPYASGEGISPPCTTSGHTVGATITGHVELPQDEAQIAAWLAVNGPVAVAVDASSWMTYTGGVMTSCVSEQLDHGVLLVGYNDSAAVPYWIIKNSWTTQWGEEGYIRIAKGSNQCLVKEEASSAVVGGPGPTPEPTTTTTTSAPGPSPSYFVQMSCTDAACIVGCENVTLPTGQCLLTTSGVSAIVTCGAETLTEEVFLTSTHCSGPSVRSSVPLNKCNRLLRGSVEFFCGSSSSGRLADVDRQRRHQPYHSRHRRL
Sequence of Cathepsin S (P25774 whole entry): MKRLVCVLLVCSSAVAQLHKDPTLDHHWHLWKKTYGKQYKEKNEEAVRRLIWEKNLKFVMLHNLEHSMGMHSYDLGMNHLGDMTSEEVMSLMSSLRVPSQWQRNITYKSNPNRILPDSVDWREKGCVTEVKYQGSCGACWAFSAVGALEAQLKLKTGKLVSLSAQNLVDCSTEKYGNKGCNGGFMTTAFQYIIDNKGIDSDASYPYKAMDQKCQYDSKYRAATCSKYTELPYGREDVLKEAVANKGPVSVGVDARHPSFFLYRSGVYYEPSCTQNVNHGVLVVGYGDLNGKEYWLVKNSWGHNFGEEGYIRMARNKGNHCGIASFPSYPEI

| Compound | inhibition [1] | IC50 (Trypanosoma cruzi [3]) | IC50 (Trypanosoma cruzi [4]) | MNTC at 24 h [2] | also measured |
| --- | --- | --- | --- | --- | --- |
| C/C(COc1ccccc1)=N\N=c1\scc(-c2ccccc2)n1-c1ccccc1 | inactive | 61.1 µM | 2.6 µM | > 100 µg/mL | – |
| C/C(COc1ccccc1)=N\N=C1\SCC(=O)N1c1ccccc1 | 66% | 18 µM | 25.8 µM | > 100 µg/mL | IC50 (Cathepsin S): > 100 µM; inhibition (Procathepsin L [7]): 0%; IC50 (Procathepsin L [8]): > 100 µM; IC50 (Cruzipain; read-out: IC50): 10.2 µM |
| C/C(COc1ccccc1)=N\N=C1\SCC(=O)N1C | 0% | – | – | > 100 µg/mL | IC50 (Cruzipain): ND(Insoluble) |
| C[C@@H]1[C@H](O)[C@@H](C)/C=C/C=C/C=C/C=C/C=C/C=C/C=C/[C@H](O[C@@H]2O[C@H](C)[C@@H](O)[C@H](N)[C@@H]2O)C[C@@H]2O[C@](O)(C[C@@H](O)C[C@@H](O)[C@H](O)CC[C@@H](O)C[C@@H](O)CC(=O)O[C@H]1C)C[C@H](O)[C@H]2C(=O)O | – | – | – | – | inhibition (Trypanosoma cruzi [9]): Active |
| C/C(COc1ccccc1)=N\N=C1\SC(c2ccccc2)C(=O)N1C (racemic) | 27% | 18 µM | 12 µM | > 100 µg/mL | solubility [10]: Insoluble; IC50 (Cruzipain): ND(Insoluble) |
| C/C(COc1ccccc1)=N\N=C1\SC(C)C(=O)N1c1ccccc1 (racemic) | 50% | 29 µM | 31.8 µM | 100 µg/mL | Activity (Trypanosoma cruzi [5]): Active; inhibition (Procathepsin L [7]): 0%; IC50 (Cruzipain; read-out: IC50): 10.8 µM |
| CCC1S/C(=N/N=C(\C)COc2ccccc2)N(c2ccccc2)C1=O (racemic) | 66% | 5.8 µM | 11.1 µM | 100 µg/mL | Activity (Trypanosoma cruzi [5]): Active; IC50 (Cathepsin S): > 100 µM; inhibition (Procathepsin L [7]): 4%; IC50 (Procathepsin L [8]): > 100 µM; IC50 (Cruzipain; read-out: IC50): 9.5 µM; inhibition [11]: 64% |
| C/C(COc1ccccc1)=N\N=C1\SC(c2ccccc2)C(=O)N1c1ccccc1 (racemic) | 43% | 11.1 µM | 15.6 µM | > 100 µg/mL | solubility [10]: Insoluble; inhibition (Procathepsin L [7]): 15%; IC50 (Cruzipain): ND(Insoluble) |
| C/C(COc1ccccc1)=N\N=C1\SC(c2ccccc2)C(=S)N1c1ccccc1 (racemic) | 72% | 11.2 µM | 4.2 µM | 100 µg/mL | inhibition (Procathepsin L [7]): 89%; IC50 (Procathepsin L [8]): 10.8 µM; IC50 (Cruzipain; read-out: IC50): 7 µM; inhibition [11]: 79% |
| CCC1S/C(=N/N=C(\C)COc2ccccc2)NC1=S (racemic) | 48% | 31.5 µM | 26.1 µM | 25 µg/mL | inhibition (Procathepsin L [7]): 81%; IC50 (Procathepsin L [8]): 13.8 µM; IC50 (Cruzipain; read-out: IC50): 18.7 µM |
| CCC1S/C(=N/N=C(\C)COc2ccccc2)N(c2ccc(C)cc2)C1=O (racemic) | 65% | 19.9 µM | 15 µM | 100 µg/mL | IC50 (Cruzipain; read-out: IC50): 11.8 µM |
| CCC1S/C(=N/N=C(\C)COc2ccccc2)N(c2ccc(OC)cc2)C1=O (racemic) | 71% | 9 µM | 6.8 µM | 100 µg/mL | IC50 (Cruzipain; read-out: IC50): 8.7 µM |
| CCC1S/C(=N/N=C(\C)COc2ccccc2)N(C2CCCCC2)C1=O (racemic) | 10% | – | – | > 100 µg/mL | – |
| C/C(COc1ccccc1)=N\N=C1/NC(=O)C(C)S1 (racemic) | 3% | – | – | > 100 µg/mL | inhibition (Procathepsin L [7]): 0% |
| CCC1S/C(=N/N=C(\C)COc2ccccc2)NC1=O (racemic) | 5% | – | – | > 100 µg/mL | inhibition (Procathepsin L [7]): 5% |
| C/C(COc1ccccc1)=N\N=C1/NC(=O)C(C(C)C)S1 (racemic) | 60.8% | 16.8 µM | 12.2 µM | > 100 µg/mL | inhibition (Procathepsin L [7]): 11%; IC50 (Cruzipain; read-out: IC50): 18.9 µM |
| C/C(COc1ccccc1)=N\N=C1/NC(=O)C(c2ccccc2)S1 (racemic) | 63% | 18.7 µM | 34.8 µM | 25 µg/mL | inhibition [6]: 63%; solubility [10]: Insoluble |
| C/C(COc1ccccc1)=N\N=C1\SC(C)C(=O)N1C (racemic) | 0% | – | – | 25 µg/mL | – |
| CCC1S/C(=N/N=C(\C)COc2ccccc2)N(C)C1=O (racemic) | 50% | – | – | > 100 µg/mL | IC50 (Cathepsin S): > 100 µM; inhibition (Procathepsin L [7]): 6%; IC50 (Procathepsin L [8]): > 100 µM; IC50 (Cruzipain; read-out: IC50): 31.9 µM |
| C/C(COc1ccccc1)=N\N=C1\SC(C(C)C)C(=O)N1C (racemic) | 81% | 10.7 µM | 14 µM | > 100 µg/mL | IC50 (Cathepsin S): > 100 µM; inhibition (Procathepsin L [7]): 0%; IC50 (Procathepsin L [8]): > 100 µM; IC50 (Cruzipain; read-out: IC50): 8 µM |
| CC1CS(=O)(=O)CCN1/N=C/c1ccc([N+](=O)[O-])o1 (stereo not drawn) [NIFURTIMOX] | – | 2.7 µM | 1.9 µM | 1 µg/mL | – |

The next lines start with results.

| inhibition [1] | IC50 (Trypanosoma cruzi [3]) | IC50 (Trypanosoma cruzi [4]) | Compound | MNTC at 24 h [2] | also measured |
| --- | --- | --- | --- | --- | --- |
| inactive | 17.8 µM | 14.9 µM | COc1ccc(-c2csc(N/N=C(\C)COc3ccccc3)n2)cc1 | 100 µg/mL | – |
| inactive | 11.5 µM | 41.3 µM | C/C(COc1ccccc1)=N\Nc1nc(-c2ccc(F)cc2)cs1 | > 100 µg/mL | – |
| 13% | – | 57.1 µM | C/C(COc1ccccc1)=N\Nc1nc(-c2ccc(Cl)cc2)cs1 | 100 µg/mL | – |
| 25% | – | 49.8 µM | C/C(COc1ccccc1)=N\Nc1nc(-c2ccc(Br)cc2)cs1 | 100 µg/mL | – |
| inactive | 5.7 µM | 1.9 µM | C/C(COc1ccccc1)=N\Nc1nc(-c2ccc([N+](=O)[O-])cc2)cs1 | 100 µg/mL | Activity (Trypanosoma cruzi [5]): Active |
| inactive | 3.8 µM | 4 µM | C/C(COc1ccccc1)=N\Nc1nc(-c2cccc([N+](=O)[O-])c2)cs1 | 100 µg/mL | – |
| 20% | 17 µM | 19 µM | C/C(COc1ccccc1)=N\Nc1nc(-c2ccc(Cl)c(Cl)c2)cs1 | 25 µg/mL | – |
| 40% | 17 µM | 42.2 µM | C/C(COc1ccccc1)=N\Nc1nc(-c2ccc(Cl)cc2Cl)cs1 | < 1 µg/mL | – |
| inactive | – | – | C/C(COc1ccccc1)=N\Nc1nc(-c2ccc(Cl)c(Cl)c2Cl)cs1 | > 1 µg/mL | – |
| inactive | – | – | C/C(COc1ccccc1)=N\Nc1nc(-c2ccc(C(C)(C)C)cc2)cs1 | 50 µg/mL | – |
| inactive | 36.4 µM | 83 µM | C/C(COc1ccccc1)=N\Nc1nc(-c2ccc3ccccc3c2)cs1 | > 100 µg/mL | – |
| – | 17.7 µM | – | C/C(COc1ccccc1)=N\Nc1nc(-c2ccco2)cs1 | > 100 µg/mL | inhibition [6]: 4.7% |
| – | 37.6 µM | 16.6 µM | C/C(COc1ccccc1)=N\Nc1nc(-c2cccs2)cs1 | 50 µg/mL | inhibition [6]: 30% |
| inactive | 175 µM | 25.6 µM | C/C(COc1ccccc1)=N\N=c1\scc(-c2ccccc2)n1C | 10 µg/mL | – |
| inactive | 34.8 µM | 11.8 µM | C/C(COc1ccccc1)=N\Nc1nc(-c2ccccn2)cs1 | 100 µg/mL | – |
| inactive | 12.3 µM | 20.5 µM | C/C(COc1ccccc1)=N\Nc1nc(-c2cccnc2)cs1 | 100 µg/mL | – |
| – | 3.9 µM | 4 µM | C/C(COc1ccccc1)=N\Nc1nc(-c2ccncc2)cs1 | 100 µg/mL | inhibition (Trypanosoma cruzi [9]): inactive; Activity (Trypanosoma cruzi [5]): inactive; inhibition [6]: 13.3% |
| inactive | 49.7 µM | 67 µM | C/C(COc1ccccc1)=N\Nc1nc(-c2ccc(C)cc2)cs1 | 100 µg/mL | – |
